This is an account of results in publication PMC9889102 (European journal of medicinal chemistry, 2022).

Usually pIC50 stands for the IC50 on a negative log10 scale, so that one unit is a factor of ten. Higher therefore signals a small IC50.

pIC50: −log10 of the molar value. Like-named read-outs stand apart in the source and are kept apart here.

For series [1] the following is noted: ref [25], cited from earlier work.
The target of series [2] is phosphorylated chicken gizzard smooth muscle myosin (Gallus gallus, UniProt P10587). The experiment in a line: Steady-state actin-activated Mg2+ ATPase inhibition, smooth muscle myosin. The format is biochemical. An outline of the steps: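 Chicken gizzard smooth muscle myosin was fully phosphorylated (checked by urea gel), never frozen, and used within 2–3 weeks. It was run at 0.2 mg/mL final with 32 μM rabbit F-actin at 30 °C in MOPS pH 7.0, 50 mM NaCl, 0.1 mM EGTA, 5 mM MgCl2, 2 mM ATP, 1 mM DTT. DMSO was 2%, with dilutions from a 25 mM stock. IC50 is the half-maximal drop in steady-state ATPase.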
phosphorylated chicken gizzard smooth muscle myosin, sequence (P10587 2-1979 limits assumed): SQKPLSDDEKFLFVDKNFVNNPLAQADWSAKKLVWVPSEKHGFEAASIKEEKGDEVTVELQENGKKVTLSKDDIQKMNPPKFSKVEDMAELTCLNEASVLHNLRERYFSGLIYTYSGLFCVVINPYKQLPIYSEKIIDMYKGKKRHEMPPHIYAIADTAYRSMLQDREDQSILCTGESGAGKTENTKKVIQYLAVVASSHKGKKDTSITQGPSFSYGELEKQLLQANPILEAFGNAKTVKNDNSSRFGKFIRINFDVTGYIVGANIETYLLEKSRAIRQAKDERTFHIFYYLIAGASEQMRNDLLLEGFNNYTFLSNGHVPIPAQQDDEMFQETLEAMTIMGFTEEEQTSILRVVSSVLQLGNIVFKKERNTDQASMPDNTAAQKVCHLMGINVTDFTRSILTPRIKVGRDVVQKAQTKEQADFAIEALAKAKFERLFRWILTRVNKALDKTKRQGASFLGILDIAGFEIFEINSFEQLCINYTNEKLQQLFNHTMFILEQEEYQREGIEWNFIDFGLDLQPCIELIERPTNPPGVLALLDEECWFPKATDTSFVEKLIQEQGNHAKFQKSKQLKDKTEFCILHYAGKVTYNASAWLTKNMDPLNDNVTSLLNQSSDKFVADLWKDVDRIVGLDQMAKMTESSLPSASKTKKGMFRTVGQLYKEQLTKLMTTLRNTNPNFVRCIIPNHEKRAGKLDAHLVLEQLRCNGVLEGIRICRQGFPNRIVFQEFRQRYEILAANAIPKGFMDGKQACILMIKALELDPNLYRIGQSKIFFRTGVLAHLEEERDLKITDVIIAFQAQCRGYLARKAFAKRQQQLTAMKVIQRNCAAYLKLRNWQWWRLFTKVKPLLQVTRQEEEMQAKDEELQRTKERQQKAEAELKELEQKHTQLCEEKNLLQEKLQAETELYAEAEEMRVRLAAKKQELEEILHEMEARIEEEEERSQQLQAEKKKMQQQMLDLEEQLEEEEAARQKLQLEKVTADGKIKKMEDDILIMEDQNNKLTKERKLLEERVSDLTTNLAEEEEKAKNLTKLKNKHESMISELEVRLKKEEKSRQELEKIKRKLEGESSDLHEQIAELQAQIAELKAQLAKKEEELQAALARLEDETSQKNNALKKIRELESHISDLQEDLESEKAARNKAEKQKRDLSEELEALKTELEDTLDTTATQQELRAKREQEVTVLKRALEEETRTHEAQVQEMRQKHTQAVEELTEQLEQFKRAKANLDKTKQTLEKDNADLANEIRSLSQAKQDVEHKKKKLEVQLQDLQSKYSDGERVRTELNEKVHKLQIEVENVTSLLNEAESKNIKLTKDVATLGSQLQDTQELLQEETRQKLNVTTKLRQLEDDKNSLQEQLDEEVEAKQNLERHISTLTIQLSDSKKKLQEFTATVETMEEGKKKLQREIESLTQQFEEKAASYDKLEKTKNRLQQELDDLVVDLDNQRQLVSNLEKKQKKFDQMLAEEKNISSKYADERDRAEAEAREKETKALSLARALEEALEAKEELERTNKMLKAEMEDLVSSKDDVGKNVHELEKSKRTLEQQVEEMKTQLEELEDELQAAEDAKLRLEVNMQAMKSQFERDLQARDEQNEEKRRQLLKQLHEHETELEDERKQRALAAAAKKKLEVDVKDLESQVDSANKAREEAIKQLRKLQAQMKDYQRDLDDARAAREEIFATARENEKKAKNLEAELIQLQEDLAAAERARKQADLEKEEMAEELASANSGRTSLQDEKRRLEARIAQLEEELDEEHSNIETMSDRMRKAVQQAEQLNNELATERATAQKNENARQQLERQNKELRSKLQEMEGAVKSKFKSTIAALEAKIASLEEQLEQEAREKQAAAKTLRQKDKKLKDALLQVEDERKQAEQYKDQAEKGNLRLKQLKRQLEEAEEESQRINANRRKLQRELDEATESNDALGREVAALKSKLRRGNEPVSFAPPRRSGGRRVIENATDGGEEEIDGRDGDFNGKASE

Series [3] concerns NM-IIB (cytokinesis in Cos-7 cells). In words: Cytokinesis inhibition in Cos-7 cells. The format is cell-based. Conditions: 24 h, 37 °C. An outline of the steps: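 Cos-7 cells (4,000/well) were pre-grown 24 h, then exposed 24 h at 37 °C, 5% CO2 to test compound at 40 μM final in 1% DMSO. Controls were 1% DMSO and media (negative), plus para-aminoblebbistatin 20 μM and (−)-blebbistatin 10 μM (positive). Staining was fluorescein diacetate, Hoechst 33342 and propidium iodide for 10 min. N/C is Hoechst nuclei (excluding PI-positive) per FDA-stained cell. Triplicate wells, ≥2 experiments, ≥600 cells/well.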

The test system of another series is BEAS-2B, MCF-7 and A549. Conditions: normal human cell line BEAS-2B and cancer cell lines MCF-7 and A549; ref [41]; cited from earlier work.
The target in series [4] is T1, fast rabbit skeletal myosin (Oryctolagus cuniculus, UniProt Q28641). The experiment in a line: Steady-state actin-activated Mg2+ ATPase inhibition, skeletal myosin. The format is biochemical. Conditions: cardiac IC50 (x) / skeletal IC50 (y). The method, boiled down: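 Rabbit psoas skeletal myosin (unphosphorylated, 0.1 mg/mL final) with rabbit psoas F-actin (32 μM) at 30 °C, pH 7.0 MOPS buffer (50 mM NaCl, 0.1 mM EGTA, 5 mM MgCl2, 2 mM ATP, 1 mM DTT), 2% DMSO. IC50 taken as half-maximal reduction of steady-state rate. Selectivity is cardiac IC50 (bovine left-ventricle myosin, 0.5 mg/mL) divided by skeletal IC50.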
T1 sequence (Q28641 whole entry): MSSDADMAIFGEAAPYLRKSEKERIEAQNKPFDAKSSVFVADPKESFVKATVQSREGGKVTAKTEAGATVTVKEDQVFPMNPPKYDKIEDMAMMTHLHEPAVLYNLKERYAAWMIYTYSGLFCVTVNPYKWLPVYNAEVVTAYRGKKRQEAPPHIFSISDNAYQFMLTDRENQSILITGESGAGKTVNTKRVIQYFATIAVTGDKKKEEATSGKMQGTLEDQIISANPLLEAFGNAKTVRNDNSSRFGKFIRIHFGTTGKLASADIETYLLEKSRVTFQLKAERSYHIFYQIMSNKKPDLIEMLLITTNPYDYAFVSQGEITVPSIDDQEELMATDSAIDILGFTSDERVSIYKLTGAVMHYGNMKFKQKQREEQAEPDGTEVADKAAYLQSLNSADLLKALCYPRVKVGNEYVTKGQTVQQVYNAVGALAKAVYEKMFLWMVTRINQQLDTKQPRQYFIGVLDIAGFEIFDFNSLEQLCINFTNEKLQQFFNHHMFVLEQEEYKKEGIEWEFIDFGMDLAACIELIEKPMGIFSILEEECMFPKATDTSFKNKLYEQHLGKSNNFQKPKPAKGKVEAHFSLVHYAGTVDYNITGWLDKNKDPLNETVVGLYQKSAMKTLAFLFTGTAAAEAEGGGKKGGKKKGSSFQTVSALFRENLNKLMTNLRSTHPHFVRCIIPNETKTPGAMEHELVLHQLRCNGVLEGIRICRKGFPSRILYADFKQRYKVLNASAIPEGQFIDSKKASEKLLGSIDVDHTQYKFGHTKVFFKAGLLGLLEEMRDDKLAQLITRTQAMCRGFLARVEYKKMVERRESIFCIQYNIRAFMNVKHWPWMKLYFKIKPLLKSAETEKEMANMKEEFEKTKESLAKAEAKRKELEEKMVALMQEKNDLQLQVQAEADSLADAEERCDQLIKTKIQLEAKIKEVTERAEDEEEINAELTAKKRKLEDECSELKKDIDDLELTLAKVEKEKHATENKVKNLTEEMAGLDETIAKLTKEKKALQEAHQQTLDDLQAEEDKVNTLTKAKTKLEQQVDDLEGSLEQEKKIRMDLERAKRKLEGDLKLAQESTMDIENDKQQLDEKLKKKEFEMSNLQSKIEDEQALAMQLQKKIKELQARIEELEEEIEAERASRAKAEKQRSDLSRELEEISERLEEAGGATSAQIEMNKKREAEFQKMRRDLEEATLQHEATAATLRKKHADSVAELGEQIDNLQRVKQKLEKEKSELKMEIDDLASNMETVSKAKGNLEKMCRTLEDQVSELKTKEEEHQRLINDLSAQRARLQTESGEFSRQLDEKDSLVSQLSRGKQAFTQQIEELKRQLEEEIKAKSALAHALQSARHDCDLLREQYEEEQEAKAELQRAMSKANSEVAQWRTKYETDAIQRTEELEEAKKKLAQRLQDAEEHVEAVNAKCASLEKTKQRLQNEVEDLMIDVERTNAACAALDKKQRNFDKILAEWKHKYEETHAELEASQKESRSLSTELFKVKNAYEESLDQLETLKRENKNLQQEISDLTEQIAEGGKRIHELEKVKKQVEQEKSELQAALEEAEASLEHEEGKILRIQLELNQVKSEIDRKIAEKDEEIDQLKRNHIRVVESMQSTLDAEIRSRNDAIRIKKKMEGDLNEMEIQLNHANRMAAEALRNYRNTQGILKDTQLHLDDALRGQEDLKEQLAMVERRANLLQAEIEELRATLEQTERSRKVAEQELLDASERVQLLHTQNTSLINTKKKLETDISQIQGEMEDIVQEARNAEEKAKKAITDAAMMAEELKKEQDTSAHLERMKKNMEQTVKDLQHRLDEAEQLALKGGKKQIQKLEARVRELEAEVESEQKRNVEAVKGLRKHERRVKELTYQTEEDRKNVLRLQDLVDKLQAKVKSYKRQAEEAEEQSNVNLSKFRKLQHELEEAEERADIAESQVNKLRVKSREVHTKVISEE
T1 sequence (P02602 whole entry partner): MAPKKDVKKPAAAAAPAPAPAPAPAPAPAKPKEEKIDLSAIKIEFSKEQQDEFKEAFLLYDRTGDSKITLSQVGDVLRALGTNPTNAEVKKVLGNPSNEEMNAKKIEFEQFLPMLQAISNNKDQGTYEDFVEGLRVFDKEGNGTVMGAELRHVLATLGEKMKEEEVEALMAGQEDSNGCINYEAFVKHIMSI
T1 sequence (P02608 whole entry partner): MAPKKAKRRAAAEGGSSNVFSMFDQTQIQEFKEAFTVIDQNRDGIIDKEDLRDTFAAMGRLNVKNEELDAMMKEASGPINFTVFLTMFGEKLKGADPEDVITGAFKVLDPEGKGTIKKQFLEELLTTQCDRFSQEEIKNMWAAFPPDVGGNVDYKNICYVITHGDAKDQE

For series [5] the following is noted: 99:1 (v/v) PBS/methanol, room temperature; ref [25]; cited from earlier work.
Series [6] deals with T1, fast rabbit skeletal myosin. Conditions: previously reported ketimines; favoured isoform; ref [25]; cited from earlier work.

“3-(N-butylethanimidoyl)-4-hydroxy-2H-chromen-2-one [BHC, reference compound]”: the Kinetic solubility in series [1] (nephelometry in PBS (pH 7.4) containing 2.5% DMSO) was 607 ± 2 μm. For `C/C(=N\Cc1ccccc1)c1c(O)c2ccccc2oc1=O` [Analog 2], in series [1] (pH 7.4 PBS, 2.5% DMSO), the Kinetic solubility was 100 µM.

Compound `COCC/N=C(\C)c1c(O)c2ccccc2oc1=O` [Analog 5a, 4-Hydroxy-3-(N-(2-methoxyethyl)ethanimidoyl)-2H-chromen-2-one] showed a pIC50 in series [2] of at most 4.00. Still for that read-out and setting: the same measure for `CCOCC/N=C(\C)c1c(O)c2ccccc2oc1=O` [Analog 5b, 3-(N-(2-Ethoxyethyl)ethanimidoyl)-4-hydroxy-2H-chromen-2-one]: at most 4.00; for `COCCC/N=C(\C)c1c(O)c2ccccc2oc1=O` [Analog 5c, 4-Hydroxy-3-(N-(3-methoxypropyl)ethanimidoyl)-2H-chromen-2-one]: at most 4.00; for `CCOCCC/N=C(\C)c1c(O)c2ccccc2oc1=O` [Analog 5d, 3-(N-(3-Ethoxypropyl)ethanimidoyl)-4-hydroxy-2H-chromen-2-one]: at most 4.00.

With `COc1cccc(C/N=C(\C)c2c(O)c3ccccc3oc2=O)c1` [Analog 6a, 4-Hydroxy-3-(N-(3-methoxybenzyl)ethanimidoyl)-2H-chromen-2-one], in series [2], the negative-log IC50 (pIC50) is at most 4.00. Compound `COc1ccc(C/N=C(\C)c2c(O)c3ccccc3oc2=O)cc1` [Analog 6b, 4-Hydroxy-3-(N-(4-methoxybenzyl)ethanimidoyl)-2H-chromen-2-one] had a pIC50 in series [2] of at most 4.00. Besides, the “Inhibition of cytokinesis (nuclei to cell ratio, N/C)” value in series [3] (40 μM) is “did not inhibit cytokinesis”. In addition, in the series on BEAS-2B, MCF-7 and A549, the Cytotoxicity entry is listed as “low μM range”. For `CCOCCC/N=C/c1c(O)c2ccccc2oc1=O` [Analog 8a, 3-(N-(3-Ethoxypropyl)methanimidoyl)-4-hydroxy-2H-chromen-2-one], the negative-log IC50 (pIC50) in series [2] is at most 4.00. For `COc1ccc(COCCC/N=C(\C)c2c(O)c3ccccc3oc2=O)cc1` [Analog 13b], in series [4], the Selectivity x/y is recorded as at least 2.0. For the same compound, the pIC50 in series [2] was at most 4.00. For `C/C(=N\CCCOCc1ccc2c(c1)OCO2)c1c(O)c2ccccc2oc1=O` [Analog 13c], in series [2], the pIC50 is at most 4.00. The “Inhibition of cytokinesis (nuclei to cell ratio, N/C)” value in series [3] (40 μM) is given as “no cytokinesis inhibition”. `CCCCN(CCC/N=C(\C)c1c(O)c2ccccc2oc1=O)Cc1cccc(OC)c1` [Analog 19, 3-(N-(N’-Butyl-N’−3-methoxybenzyl-3-aminopropyl)ethanimidoyl)-4-hydroxy-2H-chromen-2-one] had a negative-log IC50 (pIC50) in series [2] of at most 4.00. On the same count and under the same terms, the same measure for `COc1cc(/C=C/C(=O)c2c(O)c3ccccc3oc2=O)ccc1O` [Analog 20, 4-Hydroxy-3-(3-(4-hydroxy-3-methoxyphenyl)-1-oxo-2-propen-1-yl)-2H-1-Benzopyran-2-one]: at most 4.00. For `Cc1ccc2c(c1)C(=O)[C@]1(O)CCN(c3ccccc3)C1=N2` [Blebbistatin, blebbistatin, reference compound], the “Inhibition of cytokinesis (nuclei to cell ratio, N/C)” value in series [3] (positive control, 10 μM) is given as “inhibited cytokinesis”. For the compound `C/C(=N\Cc1ccncc1)c1c(O)c2ccccc2oc1=O` [JB031], in series [5], the half-life for hydrolysis was 84 ± 12 h. As for `C/C(=N\Cc1ccc(C)cc1)c1c(O)c2ccccc2oc1=O` [JB060], the “Selectivity (cardiac vs. skeletal myosin inhibition)” value in series [6] is “skeletal-selective”.

In the case of `C/C(=N\Cc1cccc(C)c1)c1c(O)c2ccccc2oc1=O` [JB069], the “Selectivity (cardiac vs. skeletal myosin inhibition)” value in series [6] was “cardiac-selective”. Take `Cc1ccc2c(c1)C(=O)[C@]1(O)CCN(c3ccc(N)cc3)C1=N2` [para-aminoblebbistatin, reference compound]: in series [3] (positive control, 20 μM), the “Inhibition of cytokinesis (nuclei to cell ratio, N/C)” value was “inhibited cytokinesis”.
